# Apaf1 activ – activators of human Apaf-1 apoptosome. activity change, negative = activation, % at 20 µM. Apaf-1 apoptosome caspase-3 activation, DEVD-Rh110 fluorescence; stronger effect = lower value. O14727. 0.31% of 330,000 active. AID 489031;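 active = activity change at or below -40% at 20 µM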
# Target sequence (O14727 whole entry, looked up): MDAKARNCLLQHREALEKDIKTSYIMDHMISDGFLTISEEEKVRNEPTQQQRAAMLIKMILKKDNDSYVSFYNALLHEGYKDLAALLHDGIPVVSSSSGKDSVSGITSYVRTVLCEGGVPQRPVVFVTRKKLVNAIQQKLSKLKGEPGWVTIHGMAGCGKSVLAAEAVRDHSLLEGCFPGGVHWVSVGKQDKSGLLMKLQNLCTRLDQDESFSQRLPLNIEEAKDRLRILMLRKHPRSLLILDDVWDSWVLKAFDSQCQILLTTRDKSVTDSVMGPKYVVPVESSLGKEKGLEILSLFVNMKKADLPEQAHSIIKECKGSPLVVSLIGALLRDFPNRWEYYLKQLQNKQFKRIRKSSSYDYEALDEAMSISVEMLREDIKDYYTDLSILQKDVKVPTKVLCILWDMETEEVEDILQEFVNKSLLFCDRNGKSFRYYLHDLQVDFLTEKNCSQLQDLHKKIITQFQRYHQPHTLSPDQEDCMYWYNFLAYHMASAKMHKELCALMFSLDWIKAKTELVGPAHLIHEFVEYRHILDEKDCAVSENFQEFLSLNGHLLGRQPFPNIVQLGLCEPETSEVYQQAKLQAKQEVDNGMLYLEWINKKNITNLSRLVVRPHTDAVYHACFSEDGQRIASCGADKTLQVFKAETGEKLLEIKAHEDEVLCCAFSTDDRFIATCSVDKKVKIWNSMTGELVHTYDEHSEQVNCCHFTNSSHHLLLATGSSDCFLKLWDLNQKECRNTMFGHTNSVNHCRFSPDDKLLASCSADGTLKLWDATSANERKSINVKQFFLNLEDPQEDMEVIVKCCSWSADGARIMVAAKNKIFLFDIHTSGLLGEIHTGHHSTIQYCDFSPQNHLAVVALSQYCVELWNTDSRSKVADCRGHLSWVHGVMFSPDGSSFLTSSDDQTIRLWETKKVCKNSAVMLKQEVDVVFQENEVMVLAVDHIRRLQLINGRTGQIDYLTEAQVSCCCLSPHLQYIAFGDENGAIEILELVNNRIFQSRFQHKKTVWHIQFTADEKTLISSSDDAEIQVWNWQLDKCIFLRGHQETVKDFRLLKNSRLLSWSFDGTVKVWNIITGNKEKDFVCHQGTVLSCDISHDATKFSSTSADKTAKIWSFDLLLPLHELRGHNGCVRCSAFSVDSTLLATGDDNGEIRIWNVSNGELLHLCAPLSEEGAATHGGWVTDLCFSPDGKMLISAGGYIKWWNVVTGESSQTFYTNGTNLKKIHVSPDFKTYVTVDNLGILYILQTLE
#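 system = biochemical Apaf-1 apoptosome reconstitution | buffer or medium = 20 mM HEPES pH 7.5 with CHAPS, BSA | also added = dATP and cytochrome c as apoptosome triggers, (Z-DEVD)2-Rh110 substrate | incubation = 30 min compound preincubation and 50 min reaction, both room temperature | measured by = fluorescence, 540 nm emission, 480 nm excitation | read-out basis = Caspase-3 cleavage activity downstream of Apaf-1 activation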
# Rh110 interf act – Rh110 signal interference in Apaf-1 activator counter-screen; shares compounds with Apaf1 activ; Rh110 fluorescence interference, quenched caspase reaction, Ex480/Em540; fluorescence interference (activity change), % at 20 µM, hits read low; 980 tested, under 10 active; AID 504616;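 active = mean activity change at or below -40% when tested at 20 µM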
# Apaf-1 act conf2 – confirmation of human Apaf-1 activators. shares compounds with Apaf1 activ. reconstituted apoptosome caspase-3 activity, DEVD-Rh110 fluorescence; stronger effect = lower value. activity change, negative = activation, % at 20 µM. 5% of 980 active;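 active = mean activity change at or below -40%, meaning activation of 40% or more, at 20 µM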
# Apaf1 act interf – counter-screen for Apaf-1 activators: fluorescence interference, dose response. EC50, µM. shares compounds with Apaf1 activ. 55 tested, under 10 active. fluorescence interference counterscreen, Apaf-1 activator assay; call rule not given here
# A number is an active result; - = inactive; . = not tested or not shown. These entries were drawn from the full list.
SMILES,Apaf1 activ,Rh110 interf act,Apaf-1 act conf2,others
CC(C)=CCC/C(C)=C/CNC(=O)C[C@H]1C[C@H](C(=O)N2CCOCC2)[C@@]2(C)c3[nH]c4ccc(Cl)cc4c3CCN2C1=O,-,.,.,
CCN(CC)c1ccc(/C=N/N=C(N)N)c(O)c1,-156,-,-,
CS(=O)(=O)N(CC(=O)Nc1ccccc1C(=O)N1CCOCC1)c1cccc(F)c1,-57,-,-,
Cc1ccc2[nH]c(=O)c(C(c3nnnn3CC3CCCO3)N3CCc4ccccc4C3)cc2c1 (stereo not given),-,.,.,
COC(=O)Nc1nnc(COc2ccccc2)s1,-573,-,-,
Oc1c(Cl)cc(Cl)c2c1NCCC2,-,.,.,
CN(Cc1ccc(Cl)c(Cl)c1)C(=O)c1cccc(S(=O)(=O)N2CCN(Cc3ccccc3)CC2)c1,-,.,.,
CCN(CC)C(=O)C(=O)c1c(-c2ccccc2)[nH]c2ccccc12,-510,-,-,
Cc1ccc(C(=O)N/C(=C\c2ccc(-c3ccccc3[N+](=O)[O-])o2)C(=O)NCCN(C)C)cc1,-,.,.,
Cc1ccc(C(=O)Nc2ccccn2)cc1S(=O)(=O)N1CCOCC1,-,.,.,
CCOC(=O)N1CCC(NC(=O)CN2C(=O)CSc3ncccc32)CC1,-,.,.,
Cc1ccc(S(=O)(=O)/N=C2\C=C(Nc3cccc(C(=O)O)c3)C(=O)c3ccccc32)c(C)c1,-,.,.,Apaf1 act interf=-
NC(=NCCc1c[nH]c2ccccc12)NS(=O)(=O)c1ccc(F)cc1,-46,-,-,
Cc1cc(N2CCN(c3ccc([N+](=O)[O-])c4cccnc34)CC2)c2ccccc2n1,-,.,.,
COc1ccccc1Nc1cc2cc(Br)ccc2c(=O)[nH]1,-,.,.,
Cc1ccc(N=Nc2c(N)[nH]n3c(=O)cc(-c4ccccc4)nc23)cc1,-,.,.,
CCOC(=O)N1CCN(S(=O)(=O)c2ccc(C(=O)N(CCCN(C)C)c3nc4ccc(CC)cc4s3)cc2)CC1,-,.,.,
CCC/C(=C1/c2ccccc2C(=O)N1c1ccccc1)c1cnc(OC)nc1,-,.,.,
CC(=O)CCc1ccc(OCC(O)CNC2CCCc3ccccc32)cc1 (stereo not given),-,.,.,
CCN1CCN(Cc2ccc(NC(=O)c3cc(NC(=O)C(=O)c4c[nH]c5ccccc45)cc(OC)c3)cc2C(F)(F)F)CC1,-,.,.,
CCOc1ccc2nc(NC3=NC(c4ccc(OC)cc4)CC(=O)N3)nc(C)c2c1 (stereo not given),-,.,.,
CCOc1ccc(C(=O)/C=C/Nc2ccc(S(=O)(=O)N=C(N)N)cc2)cc1,-160,-,-74,Apaf1 act interf=-
Fc1ccc(F)c(C2=NNC(=Nc3ccccc3F)SC2)c1,-45,-,-,
CCC(C)Sc1cccc(-c2nc3cc(C)ccn3c2NC2CCCCC2)c1 (stereo not given),-,.,.,
OC(CNC1CCCc2ccccc21)COc1ccc2ccccc2c1 (stereo not given),-,.,.,
SMILES,Apaf1 activ,Rh110 interf act,Apaf-1 act conf2,others
CN1CCc2c(sc(NC(=O)c3ccc(C(=O)c4ccccc4)cc3)c2C(N)=O)C1,-,.,.,
CN(Cc1ccccc1)S(=O)(=O)c1cn(C)cn1,-113,-,-,
Oc1ccc2ccccc2c1CN1CCN(c2ccccc2F)CC1,-319,-,-,
COc1ccc(-n2c(N)c(C(=O)NCC3CCCO3)c3nc4ccccc4nc32)c(OC)c1 (stereo not given),-,.,.,
O=C(NCCc1ccccc1)c1ccc2nc(-c3ccco3)c(-c3ccco3)nc2c1,-,.,.,
COc1ccc(-c2cc(C)no2)cc1S(=O)(=O)N1CCOc2ccccc21,-425,-,-,
Cc1ccc(C=Nc2ccc(N(C)C)cc2)o1,-,.,.,
COC(=O)CCC(=O)OC1(C)C(=O)C=C2C=C(C3CC3)N(C3CCCCC3)C=C2C1=O (stereo not given),-,.,.,
NCCCS(=O)(=O)O,-,.,.,
Fc1ccc(/C=N/Nc2nc3ccccc3[nH]2)cc1F,-64,-,-,
O=C1c2ccccc2N[C@@H]2C=CC[C@@H]2N1O,-56,-,-,
O=C(c1ccccc1)c1ccc2nc(-c3ccco3)c(-c3ccco3)nc2c1,-,.,.,
CC(=O)c1ccc(NC(=S)Nc2cccc3cnccc23)cc1,-,.,.,
CC(C)=CCc1c(O)c(CC=C(C)C)c2c(c1O)C(=O)CC(c1ccc(O)cc1)O2 (stereo not given),-150,-,-,
Oc1cccc2c(NC(=S)Nc3ccc(SC(F)F)cc3)cccc12,-,.,.,
O=[N+]([O-])c1cncc([N+](=O)[O-])c1Nc1cccc(O)c1,-64,-,-,
O=C(COC(=O)c1ccc([N+](=O)[O-])s1)NNC(=O)c1ccccc1,-,.,.,
CCCCCCCCCCCCCCCC[N+](C)(C)CC,-,.,.,
CN1CCc2cccc3c2[C@@H]1Cc1ccc(O)c(O)c1-3,-,.,.,
Nc1c(Br)cc(Br)cc1CNC1CCC(O)CC1 (stereo not given),-,.,.,
Cc1cc(C)c2c(=O)c(/C=C3\NC(=S)NC3=O)coc2c1,-99,-,-63,Apaf1 act interf=-
COc1cccc2cc(C(=O)NCc3ccc(Cl)cc3)c(=N)oc12,-,.,.,
O=C(O)c1cc([N+](=O)[O-])ccc1NCCc1ccccc1,-97,-,-,
Cc1ccc(C)c(S(=O)(=O)NCc2ccc(C(=O)N3CCOCC3)cc2)c1,-47,-,-,
C=CCN1C=C2C(=O)C(C)(OC(=O)CCC(=O)OC)C(=O)C=C2C=C1C1CC1 (stereo not given),-,.,.,
SMILES,Apaf1 activ,Rh110 interf act,Apaf-1 act conf2,others
Cc1ccc(C(=O)NNc2cc(N3CCCC3)nc(N3CCCC3)n2)cc1,-,.,.,
O=C(c1ccccc1)c1ccc(OCC(O)CNC2CCCc3ccccc32)cc1 (stereo not given),-,.,.,
COc1ccccc1-c1nc2n(n1)C(c1cccs1)C(C(=O)Nc1cccnc1)=C(C)N2 (stereo not given),-244,-,-,
Cc1cc2occ(CC(=O)NC3CCCc4ccccc43)c2cc1C (stereo not given),-164,-,-,
Cc1cccc(-n2ncc3c2CCCC3NC(=O)CN2CCCC2=O)c1C (stereo not given),-203,-,-,
CC(=O)N(/N=C1\Sc2ccccc2C1=O)c1cccc(C)c1,-,.,.,
Nc1ccc2nc(-c3ccccc3)c(-c3ccccc3)nc2c1,-,.,.,
COc1ccc(N/C=C2\CCc3ccccc3C2=O)cc1,-,.,.,

# Compound activity deposited in PubChem BioAssay by Sanford-Burnham Center for Chemical Genomics.
